{"data": "Measured values gathered from unrelated publications", "observed": "cell growth or viability"}
{"SMILES": "Clc1ccc(-c2cc(CNc3cccc4cccnc34)on2)c(Cl)c1", "cell line": "DND41", "assay": "MTS", "setting": "72 h", "measurement": "IC50", "result": "53.9 µM"}
{"SMILES": "C[C@H]1CN(C)CCN1c1nccc(-c2noc3c2CCC[C@@]32CCCc3sc(N)c(C#N)c32)n1", "cell line": "NCI-H727", "setting": "5 days", "measurement": "EC50", "result": "0.304 µM"}
{"SMILES": "c1ccc(-c2cc(CNc3cccc4cccnc34)on2)cc1", "cell line": "DND41", "assay": "MTS", "setting": "72 h", "measurement": "IC50", "result": "> 100 µM"}
{"SMILES": "CCOc1ccc(-c2cc(C(=O)O)c(-c3ccc(Cl)cc3)o2)cc1", "cell line": "WM 266-4", "assay": "MTT", "setting": "48 h", "measurement": "EC50", "result": "87 µM"}
{"SMILES": "COc1cc(C2C3=C(COC3=O)N(CCO)c3cc4c(cc32)CCC4)cc(OC)c1OC (centres unmarked)", "cell line": "MCF-12A", "assay": "ATP luminescence", "setting": "48 h", "measurement": "IC50", "result": "5.5 µM"}
{"SMILES": "COc1ccc(-c2oc3ccc(O)c(CN4CCCCC4)c3c2C(=O)NCc2cn(Cc3ccccc3)nn2)cc1", "cell line": "J774.A1", "assay": "resazurin", "setting": "18 h", "measurement": "IC50", "result": "8 µM"}
{"SMILES": "C[C@H]1CNCCCN1c1nccc(-c2noc([C@@]3(C)CCCc4sc(N)c(C#N)c43)n2)n1", "cell line": "NCI-H727", "setting": "5 days", "measurement": "EC50", "result": "> 1 µM"}
{"SMILES": "COc1cccc2c1C(=O)c1c(O)c3c(c(O)c1C2=O)C[C@@](O)(C(=O)CO)C[C@@H]3O[C@H]1C[C@H](N)[C@H](O)[C@H](C)O1", "cell line": "SU-DHL10", "assay": "ATP luminescence", "setting": "72 h", "measurement": "IC50", "result": "0.32 µM"}
{"SMILES": "O=c1cc(OCc2cc(-c3ccccn3)no2)c2ccccc2o1", "cell line": "DND41", "assay": "MTS", "setting": "72 h", "measurement": "IC50", "result": "> 100 µM"}
{"SMILES": "C[C@H](Oc1nccc(-c2noc([C@@]3(C)CCCc4sc(N)c(C#N)c43)n2)n1)[C@@H]1CCCN1C", "cell line": "NCI-H727", "setting": "5 days", "measurement": "EC50", "result": "0.271 µM"}
{"SMILES": "Cc1nc(Nc2ncc(C(=O)Nc3c(C)cccc3Cl)s2)cc(N2CC[C@H](O)C2)n1", "cell line": "JeKo-1", "assay": "ATP luminescence", "setting": "10 µM, 72 h", "measurement": "inhibition", "result": "37%"}
{"SMILES": "FC(F)(F)c1ccc(-c2cc(CNc3cccc4cccnc34)on2)cc1", "cell line": "DND41", "assay": "MTS", "setting": "72 h", "measurement": "IC50", "result": "82.3 µM"}
{"SMILES": "C[C@H]1CNCCN1c1nccc(-c2noc([C@@]3(C)CCCc4sc(N)c(C#N)c43)n2)n1", "cell line": "NCI-H727", "setting": "5 days", "measurement": "EC50", "result": "> 1 µM"}
{"SMILES": "CCOC(=O)c1c(-c2ccc(OC)cc2)oc2ccc(OCc3cn(Cc4ccccc4)nn3)c(CN3CCCCC3)c12", "cell line": "J774.A1", "assay": "resazurin", "setting": "18 h", "measurement": "IC50", "result": "37.9 µM"}
